Drawing on ChEMBL document CHEMBL4382238, “Synthesis of isatin based N1-alkylated 3-β-C-glycoconjugated-oxopropylidene oxindoles as potent antiplasmodial agents” (Eur J Med Chem, 2019), this text covers IC50, selectivity ratio and CC50 for one compound.

Data set [1] relates to Plasmodium falciparum. Put plainly: Antiplasmodial activity against chloroquine-sensitive Plasmodium falciparum 3D7 asynchronous cultures infected in human erythrocytes after 72 hrs by SYBR green1 staining based fluorescence assay. The class given is functional, organism-based. As to conditions: 3D7, 72 h. In short, it runs like this:
(§1)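 Parasites kept in human erythrocytes at 5% hematocrit in RPMI-1640 (HEPES) with 0.5% AlbuMaxII, 0.2% glucose, bicarbonate, 15 µM hypoxanthine, 37 °C CO2. Two-fold serial dilutions spanning […]; asynchronous culture at 0.8-1% parasitaemia, 1% haematocrit; 72 h, 37 °C. Lytic buffer with SYBR Green (1x final), 2 h dark, RT; Ex 485/Em 535 nm. IC50 from DNA signal versus drug-free controls; at least duplicate determinations.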

For data set [2], the system named is Plasmodium falciparum. Put plainly: Antiplasmodial activity against chloroquine-resistant Plasmodium falciparum K1 asynchronous cultures infected in human erythrocytes after 72 hrs by SYBR green1 staining based fluorescence assay. As to conditions: K1, 72 h. Type of data set: functional, organism-based. In short, it runs like this: as §1
The nature of data set [3]: Selectivity index, ratio of CC50 for African green monkey Vero cells to IC50 for chloroquine-resistant Plasmodium falciparum K1 asynchronous cultures infected in human erythrocytes. Type of data set: toxicity, cell-based. As to conditions: read-out: Ratio CC50/IC50.
The nature of data set [4]: Cytotoxicity against African green monkey Vero cells measured after 72 hrs by resazurin assay. The class given is cell-based. As to conditions: chlorocebus sabaeus. In short, it runs like this: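 VERO monkey kidney cells grown in MEM with 15% FBS under 5% CO2 at 37 °C. Cells exposed to serial drug dilutions for three days. 10% resazurin then added as viability marker. Fluorescence read at excitation 530 ± 25 nm and emission 590 ± 25 nm to calculate median cytotoxic concentration (CC50). Values are the average of at least duplicate determinations.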
For orientation: Resazurin is reduced to fluorescent resorufin, in cell work by metabolically active cells.

Data set [5] in a line: Selectivity index, ratio of CC50 for African green monkey Vero cells to IC50 for chloroquine-sensitive Plasmodium falciparum 3D7 asynchronous cultures infected in human erythrocytes. The class given is toxicity, cell-based. As to conditions: read-out: Ratio CC50/IC50.

Consider `CCCN1C(=O)/C(=C\C(=O)C[C@@H]2O[C@H](COC(C)=O)[C@@H](OC(C)=O)[C@H](OC(C)=O)[C@H]2OC(C)=O)c2ccccc21`, for which the figures for the IC50 in data set [1] and in data set [2] were 3.59 µM and over 5 µM, respectively. For the same compound, the selectivity ratio in data set [3] was under 24.9; in data set [5], 34.7. For the same compound, the CC50 at 72 h in data set [4] stood at 125 µM.

Usually IC50 stands for the concentration needed to halve the response being measured. For orientation: CC50 means the concentration that lowers cell viability or growth by half.
